From ChEMBL document CHEMBL1150247, “Structural determinants for affinity enhancement of a dual antagonist peptide entry inhibitor of human immunodeficiency virus type-1” (J Med Chem, 2008) come the findings set out here.

Structures are written as SMILES. Active and inactive are the calls of the source. The rule behind the calls is not given here.

As a reminder, the Kd is the constant that tells how readily two partners part at equilibrium. The low end stands for tighter binding, the high end for weaker binding. One may read the IC50 as the concentration needed to halve the response being measured.

A short description of data set [1]: Binding affinity to immobilized HIV1 YU2 gp120 by surface plasmon resonance method. Also on record: species or system Human immunodeficiency virus 1. An outline of the steps:
(§1)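 YU2 gp120 (Drosophila S2-expressed, F105-affinity purified) amine-coupled to CM5 chip (~4000 RU); peptides in PBS injected at 15 μL/min, 5 min association, 5 min dissociation. Buffer and anti-IL5Rα 2B6R control-surface responses subtracted; kinetic constants fitted in BIAevaluation.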
In general terms: SPR reads the build-up and loss of mass on a sensor chip optically.

Data set [2] is described as follows: Inhibition of HIV1 YU2 gp120 binding to immobilized CD4 binding site specific immunoglobulin G b12 monoclonal antibody by surface plasmon resonance method. On the set-up: species or system Human immunodeficiency virus 1.
The nature of data set [3]: Binding affinity to HIV1 YU2 gp120 by isothermal titration calorimetric method. On the set-up: species or system Human immunodeficiency virus 1. In general terms: In ITC the heat of successive injections is recorded.
A short description of data set [4]: Inhibition of HIV1 YU2 gp120 binding to immobilized CD4 binding site specific b6 monoclonal antibody by surface plasmon resonance method. On the set-up: species or system Human immunodeficiency virus 1.
Data set [5] relates to Human immunodeficiency virus 1. The data set is described as follows: Antiviral activity against HIV1 BaL in CCR5 expressing P4 cells after 2 hrs. The note with it: Human immunodeficiency virus 1, BaL, P4, 2 h. It counts as functional, organism-based. An outline of the steps: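 P4-CCR5 cells (DMEM, 10% FBS, puromycin) seeded 1.2×10^4/well ~18 h ahead; exposed 2 h to HIV-1 BaL plus peptide, washed, cultured 46 more h; infection read by β-galactosidase reporter assay. Infectivity relative to mock-treated infected cells; IC50 from sigmoidal dose-response fit; two independent experiments combined.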

A short description of data set [6]: Inhibition of HIV1 YU2 gp120 binding to immobilized CD4 induced 17b monoclonal antibody by surface plasmon resonance method. Also on record: species or system Human immunodeficiency virus 1.
Data set [7] is described as follows: Inhibition of HIV1 YU2 gp120 binding to immobilized CD4 binding site specific F105 monoclonal antibody by surface plasmon resonance method. On the set-up: species or system Human immunodeficiency virus 1.
Data set [8] is described as follows: Cytotoxicity against CCR5 expressing human P4 cells after 2 hrs by MTT assay. It counts as cell-based. The note with it: p4, 2 h. The procedure, abridged: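 P4-CCR5 cells seeded 4×10^4/well ~18 h ahead, exposed 2 h to varying peptide concentrations, washed, then viability by MTT; triplicate in two independent assays.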
Data set [9] is described as follows: Inhibition of HIV1 YU2 gp120 binding to immobilized CD4 by surface plasmon resonance method. Also on record: species or system Human immunodeficiency virus 1.
The test system of data set [10] is Human immunodeficiency virus 1. The data set is described as follows: Binding affinity to immobilized HIV1 YU2 gp120 upto 1 mM by surface plasmon resonance method. An outline of the steps: as §1

For `CC[C@H](C)[C@H](NC(=O)[C@@H](N)CCCNC(=N)N)C(=O)N[C@@H](CC(N)=O)C(=O)N[C@@H](CC(N)=O)C(=O)N[C@H](C(=O)N1C[C@@H](n2cc(-c3ccccc3)nn2)C[C@H]1C(=O)N[C@@H](Cc1c[nH]c2ccccc12)C(=O)N[C@@H](CO)C(=O)N[C@@H](CCC(=O)O)C(=O)N[C@@H](C)C(=O)N[C@@H](CCSC)C(=O)N[C@@H](CCSC)C(=O)O)[C@@H](C)CC`, the Kd in [1] amounted to 0.023 µM; in data set [3], 0.033 µM. For the same compound, the IC50 amounted to 0.162 µM in data set [2]; 0.106 µM in data set [4]; 1.4 µM in data set [5]; 0.172 µM in data set [6]; 0.109 µM in [7]; 0.154 µM in [9]. Moreover, the Activity result in [8] is “Non-toxic”.
On to `CC[C@H](C)[C@H](NC(=O)[C@@H](N)CCCNC(=N)N)C(=O)N[C@@H](CC(N)=O)C(=O)N[C@@H](CC(N)=O)C(=O)N[C@H](C(=O)N1CCC[C@H]1C(=O)N[C@@H](Cc1c[nH]c2ccccc12)C(=O)N[C@@H](CO)C(=O)N[C@@H](CCC(=O)O)C(=O)N[C@@H](C)C(=O)N[C@@H](CCSC)C(=O)N[C@@H](CCSC)C(=O)O)[C@@H](C)CC` [RINNIPWSEAMM], for which the Kd worked out at 5 µM in data set [1] and 2.6 µM in data set [3]. The IC50 turned out to be 8.8 µM in [2]; 10 µM in data set [4]; 48 µM in data set [5]; 7.2 µM in data set [6]; 6.4 µM in data set [7]; 5.4 µM in data set [9]. Besides, the Activity result in [8] is recorded as “Non-toxic”.
Consider `CC[C@H](C)[C@H](NC(=O)[C@@H](N)CCCNC(=N)N)C(=O)N[C@@H](CC(N)=O)C(=O)N[C@@H](CC(N)=O)C(=O)N[C@H](C(=O)N1C[C@@H](n2cc(C3(N)CCCCC3)nn2)C[C@H]1C(=O)N[C@@H](Cc1c[nH]c2ccccc12)C(=O)N[C@@H](CO)C(=O)N[C@@H](CCC(=O)O)C(=O)N[C@@H](C)C(=O)N[C@@H](CCSC)C(=O)N[C@@H](CCSC)C(=O)O)[C@@H](C)CC`, for which the result in data set [10] was inactive.
For `CC[C@H](C)[C@H](NC(=O)[C@@H](N)CCCNC(=N)N)C(=O)N[C@@H](CC(N)=O)C(=O)N[C@@H](CC(N)=O)C(=O)N[C@H](C(=O)N1C[C@@H](n2cc(-c3ccc(C)cc3)nn2)C[C@H]1C(=O)N[C@@H](Cc1c[nH]c2ccccc12)C(=O)N[C@@H](CO)C(=O)N[C@@H](CCC(=O)O)C(=O)N[C@@H](C)C(=O)N[C@@H](CCSC)C(=O)N[C@@H](CCSC)C(=O)O)[C@@H](C)CC`, in data set [1], the Kd came out at 0.012 µM. Besides, the IC50 was found to be 0.117 µM in [2]; 0.136 µM in data set [4]; 0.156 µM in data set [5]; 0.094 µM in data set [6]; 0.076 µM in [7]; 0.067 µM in data set [9]. Besides, the Activity result in [8] is recorded as “Non-toxic”.
